Calls of active or inactive are those of the source.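 Rule for the calls, unless noted: active = mean duplicate potentiation above the buffer control mean plus 5 SD of buffer wells; inactive = the rest.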

Consider 30 molecules from PubChem BioAssay.

Test [1] can be described thus: nonspecific flux increase, KCNQ1-free cells – parental CHO cells, counter-screen for KCNQ1 potentiator project (AID 493006;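 active = duplicate-averaged activation above buffer control mean plus 5 SD of those controls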;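 for activation: fluorescence ratio of max minus min over baseline after K+ and Tl+ depolarization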). The conditions noted are these: parental CHO-K1 cells, FluxOR thallium flux, at 10 µM; stronger effect = higher value. The procedure, abridged:
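Assay system: parental CHO-K1 cells lacking KCNQ1, loaded with FluxOR thallium dye; timing: dye 90 min RT, compound 20 min RT; signal: kinetic thallium-flux fluorescence; repeats: duplicate wells per compound, percent values averaged; benchmarks: buffer and R-L3 controls; reagent: Potassium/thallium depolarization pulse; read-out: fluorescence change ratio scaled 0% buffer, 100% R-L3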

Test [2] deals with Potassium voltage-gated channel subfamily KQT member 1 (Homo sapiens) (UniProt P51787). The test is described as follows: enhancement of KCNQ1 channel thallium flux – FluxOR thallium flux, CHO cells, duplicates, confirmation (AID 493007;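 active = potentiation averaged over duplicate wells exceeding buffer-only control mean by more than 3 SD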;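 for outcome: cells depolarized by a potassium plus thallium sulfate stimulus after compound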). The conditions noted are these: KCNQ1 cell line, FluxOR thallium flux fluorescence, at 10 µM; stronger effect = higher value, % of reference activator effect, buffer zero. The procedure, abridged:
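material = CHO cells stably expressing the KCNQ1 potassium channel | repeats = duplicate wells per compound | measure = percent activation between buffer and R-L3 responses | signal = FluxOR thallium-flux fluorescence, kinetic read | schedule = FluxOR dye loading 90 min, compound exposure 20 min, room temperature | control set = buffer and R-L3 controls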

For test [3], the target named is Potassium voltage-gated channel subfamily KQT member 2 (Rattus norvegicus) (UniProt O88943). The test is described as follows: KCNQ2 thallium flux enhancement – KCNQ2-CHO-K1 cells, selectivity assay for KCNQ1 potentiator project (AID 493009).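 Note: assay conditions were tuned for KCNQ1 rather than KCNQ2 modulators; signal is max minus min fluorescence divided by baseline after thallium stimulus.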 The conditions noted are these: FluxOR thallium flux fluorescence, at 10 µM; stronger effect = higher value, scaled: buffer 0, activator control 100.
Potassium voltage-gated channel subfamily KQT member 2 (Rattus norvegicus), sequence (O88943 whole entry, looked up): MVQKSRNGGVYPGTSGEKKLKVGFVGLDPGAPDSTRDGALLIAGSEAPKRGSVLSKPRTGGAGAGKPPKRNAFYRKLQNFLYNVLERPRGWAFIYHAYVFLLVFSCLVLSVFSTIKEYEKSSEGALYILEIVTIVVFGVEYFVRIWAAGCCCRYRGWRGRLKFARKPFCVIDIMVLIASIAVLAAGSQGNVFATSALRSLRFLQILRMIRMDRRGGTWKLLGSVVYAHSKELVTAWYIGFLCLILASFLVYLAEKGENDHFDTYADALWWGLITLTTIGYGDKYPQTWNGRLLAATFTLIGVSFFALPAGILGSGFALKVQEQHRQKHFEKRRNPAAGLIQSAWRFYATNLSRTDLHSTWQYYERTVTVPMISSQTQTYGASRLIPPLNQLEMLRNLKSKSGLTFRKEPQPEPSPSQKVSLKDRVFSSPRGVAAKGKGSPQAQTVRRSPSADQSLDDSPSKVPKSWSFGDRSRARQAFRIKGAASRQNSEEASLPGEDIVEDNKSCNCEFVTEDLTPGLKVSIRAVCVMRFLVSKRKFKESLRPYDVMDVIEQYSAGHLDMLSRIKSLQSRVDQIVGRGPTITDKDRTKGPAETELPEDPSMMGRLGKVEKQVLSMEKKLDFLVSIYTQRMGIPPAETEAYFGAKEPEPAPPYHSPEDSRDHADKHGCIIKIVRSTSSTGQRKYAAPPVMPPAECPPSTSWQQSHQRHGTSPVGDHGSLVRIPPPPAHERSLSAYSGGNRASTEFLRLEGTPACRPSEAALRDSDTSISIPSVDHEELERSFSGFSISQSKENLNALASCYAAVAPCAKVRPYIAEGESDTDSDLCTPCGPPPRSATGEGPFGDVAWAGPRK

Test [4] concerns the target Potassium voltage-gated channel subfamily KQT member 1 (Homo sapiens) (UniProt P51787). Kind of test: KCNQ1 activators by electrophysiology – IonWorks patch clamp, KCNQ1-CHO cells, orthogonal assay for KCNQ1 potentiator project, confirmation (AID 493184;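 active = current rise at least 3 SD above the untreated control mean in each of two repeat wells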;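 for current potentiation: percent change of the same well's current before compound addition so 0% = no change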). The conditions noted are these: automated patch clamp current, at 10 µM; stronger effect = higher value. The procedure, abridged:
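Assay system – CHO cells carrying KCNQ1 · Medium – pH 7.4 external bath · Probe or stimulus – depolarizing pulse to +40 mV from -90 mV · Compound dosing – one dose, 10 µM final · Measured by – automated perforated-patch electrophysiology · Measure – % potentiation of steady-state current relative to pre-compound · Repeats – two replicates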
Background: Patch clamp records ionic current or voltage across a cell membrane.

Potassium voltage-gated channel subfamily KQT member 1 (Homo sapiens), sequence (P51787 whole entry, looked up): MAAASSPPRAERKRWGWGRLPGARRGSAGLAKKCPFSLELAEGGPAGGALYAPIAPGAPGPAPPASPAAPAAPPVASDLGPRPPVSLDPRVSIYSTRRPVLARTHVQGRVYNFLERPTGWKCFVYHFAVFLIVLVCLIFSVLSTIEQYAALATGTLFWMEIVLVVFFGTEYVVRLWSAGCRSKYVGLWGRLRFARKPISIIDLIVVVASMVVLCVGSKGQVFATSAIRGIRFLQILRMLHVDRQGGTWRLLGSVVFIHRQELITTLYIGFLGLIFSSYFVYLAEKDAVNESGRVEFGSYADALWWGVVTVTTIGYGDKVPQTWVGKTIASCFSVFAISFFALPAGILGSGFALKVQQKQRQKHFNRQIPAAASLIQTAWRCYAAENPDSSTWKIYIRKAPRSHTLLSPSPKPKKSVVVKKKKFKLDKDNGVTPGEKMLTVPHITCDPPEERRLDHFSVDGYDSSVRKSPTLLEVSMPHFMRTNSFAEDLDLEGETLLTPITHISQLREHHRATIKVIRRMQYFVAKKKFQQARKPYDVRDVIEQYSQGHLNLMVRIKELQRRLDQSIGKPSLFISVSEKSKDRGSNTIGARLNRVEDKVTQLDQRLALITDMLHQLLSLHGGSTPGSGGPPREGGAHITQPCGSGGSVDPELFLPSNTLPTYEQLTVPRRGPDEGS

As for `O=C(NC(=S)N1CCN(Cc2ccc3c(c2)OCO3)CC1)c1cccc(Br)c1`, the activation in test [1] is 314% (active). Besides, the potentiation in test [2] is 123% (active); in test [3], 349% (active). Further, in test [4], the outcome was inactive.
As to `Cc1ccc(Oc2ccc(NC(=O)Cn3ccsc3=N)cc2)cc1`, the result in test [1], in test [2], in test [3] and in test [4] was inactive.
Regarding `COc1ccccc1C(=O)NC(=S)NNC(=O)c1sc2ccccc2c1Cl`, in test [1], the activation is 358% (active). In addition, the potentiation in test [2] was 187% (active); in test [3] it was 361% (active). In addition, in test [4], the outcome was inactive.
For `C[C@@H](NC(=O)[C@@H]1Cc2ccccc2CN1)C(=O)NC1CCCC1`, the outcome in test [1], in test [2], in test [3] and in test [4] was inactive.
With `O=C(NC(=S)N1CCCc2ccccc21)c1ccccc1`, the result in test [1], in test [2] and in test [4] was inactive. Further, the potentiation in test [3] was 148% (active).
As for `O=C(CSc1ccc2ccccc2n1)Nc1ccc(N2CCOCC2)cc1`, the result in test [1], in test [2], in test [3] and in test [4] was inactive.
In the case of `O=C(Cn1ncc2c(=O)oc3ccccc3c21)N1CCN(C(=O)c2ccco2)CC1`, the result in test [1], in test [2], in test [3] and in test [4] was inactive.
Regarding `COc1cccc(Oc2cnc(N)nc2-c2ccc(OC)cc2O)c1`, the outcome in test [1], in test [2], in test [3] and in test [4] was inactive.
For `CC1=C(C)/C(=N\OS(=O)(=O)c2ccccc2)C=CC1=O`, the outcome in test [1], in test [2], in test [3] and in test [4] was inactive.
`Cc1[nH]n(-c2ccccc2)c(=O)c1N=Nc1nccs1`: the activation in test [1] was 816% (active). In addition, the values for the potentiation in test [2] and in test [3] were 418% (active) and 787% (active), respectively. In test [4], the current potentiation is 20.9% (active).
In the case of `COc1ccc2c(c1)c(=O)c(C(=O)O)c(-c1ccc3c(c1)OCO3)n2C`, the result in test [1], in test [2], in test [3] and in test [4] was inactive.
Turning to `O=C(NC(=S)N1CCN(C/C=C/c2ccccc2)CC1)c1ccc(F)cc1`, the activation in test [1] was 190% (active). Besides, the potentiation in test [2] was 74% (active); in test [3], 260% (active). Also, in test [4], the result was inactive.
`COc1ccc(-n2nnnc2-c2ccccc2)cc1`: the outcome in test [1], in test [2], in test [3] and in test [4] was inactive.
With `O=C(Nc1ccccc1OC(F)F)c1ccc(F)cc1`, the outcome in test [1], in test [2], in test [3] and in test [4] was inactive.
For `Cc1cccn2c(=O)nc(SCC(=O)N3N=C(c4cccs4)CC3c3ccc(F)cc3)nc12` (stereo not given), the result in test [1], in test [2], in test [3] and in test [4] was inactive.
For `CC(C)N(Cc1ccccc1)C(=S)NC(=O)C1(C)CC1(Cl)Cl` (stereo not given), the activation in test [1] was 357% (active). Also, the potentiation was 138% (active) in test [2] and 354% (active) in test [3]. The result in test [4] was inactive.
Turning to `CCOC(=O)c1sc(NC(=O)c2ccc(OC(C)=O)cc2)nc1C`, the result in test [1], in test [2], in test [3] and in test [4] was inactive.
Take `COc1ccc(-c2cc(C(=O)Nc3c(Cl)cc(Cl)cc3Cl)c3ccccc3n2)cc1OC`: the outcome in test [1], in test [2], in test [3] and in test [4] was inactive.
Take `COc1ccc(CNC(=O)CNC(C)c2ccc(F)cc2)cc1` (stereo not given): the result in test [1], in test [2], in test [3] and in test [4] was inactive.
With `Cc1onc(-c2ccccc2Cl)c1C(=O)Nc1ccccc1O`, the outcome in test [1], in test [2], in test [3] and in test [4] was inactive.
`S=c1[nH]c2cc(-c3ccccc3)ccc2o1`: the activation in test [1] is 306% (active). Further, the potentiation is 89.5% (active) in test [2] and 318% (active) in test [3]. Further, in test [4], the result was inactive.
In the case of `COc1ccc(OCc2cc(C(=O)N(C)CC3CCCCO3)no2)c(Cl)c1` (stereo not given), the outcome in test [1], in test [3] and in test [4] was inactive. The potentiation in test [2] is 17.5% (active).
As for `O=C(NC(=S)NCc1ccccc1)c1ccc(Br)o1`, the activation in test [1] is 434% (active). Moreover, the potentiation in test [2] is 313% (active); in test [3], 510% (active). Besides, the outcome in test [4] was inactive.
Regarding `CCCCn1c(SCC(N)=O)nc2ccc(N3CCOCC3)cc2c1=O`, the result in test [1], in test [2], in test [3] and in test [4] was inactive.
Turning to `CCN(c1ccc(NS(=O)(=O)c2cc(Cl)ccc2Cl)cc1)C(C)C`, the outcome in test [1], in test [2], in test [3] and in test [4] was inactive.
In the case of `COc1ccc(OCC(=O)NC(=S)Nc2ccc(N3CCOCC3)c(Cl)c2)cc1`, the activation in test [1] was 142% (active). In addition, the potentiation in test [2] is 33.5% (active). Further, the result in test [3] and in test [4] was inactive.
Turning to `COc1ccc(OCC(=O)N2CCCC2=O)c([N+](=O)[O-])c1`, the outcome in test [1], in test [2], in test [3] and in test [4] was inactive.
In the case of `O=C(NC(=S)N1CCCCCC1)c1ccc(Cl)cc1Cl`, the activation in test [1] was 148% (active). Also, the outcome in test [2] and in test [4] was inactive. Besides, the potentiation in test [3] was 158% (active).
As to `CC(=O)Nc1ccc(/C=N/N2C(=O)NC(C)(c3ccc(OC(F)F)cc3)C2=O)cc1` (stereo not given), the activation in test [1] is 219% (active). The potentiation was 100% (active) in test [2] and 234% (active) in test [3]. Moreover, the outcome in test [4] was inactive.
In the case of `C/C(N)=C(/C#N)C(=O)COc1ncnc2ccc(Br)cc12`, the outcome in test [1], in test [2], in test [3] and in test [4] was inactive.
